Reference: ChEMBL document CHEMBL4257453, “Identification of karanjin isolated from the Indian beech tree as a potent CYP1 enzyme inhibitor with cellular efficacy via screening of a natural product repository” (Medchemcomm, 2018)

Key:
[1] = target: Cytochrome P450 3A4 (Homo sapiens, UniProt P08684); test: Inhibition of human recombinant CYP3A4 expressed in HEK293 cells using dibenzylfluorescein substrate substrate preincubated for 30 mins followed by substrate addition and measured after 60 mins by fluorescence assay relative to control; format: ADME, cell-based
Cytochrome P450 3A4, sequence (P08684 whole entry): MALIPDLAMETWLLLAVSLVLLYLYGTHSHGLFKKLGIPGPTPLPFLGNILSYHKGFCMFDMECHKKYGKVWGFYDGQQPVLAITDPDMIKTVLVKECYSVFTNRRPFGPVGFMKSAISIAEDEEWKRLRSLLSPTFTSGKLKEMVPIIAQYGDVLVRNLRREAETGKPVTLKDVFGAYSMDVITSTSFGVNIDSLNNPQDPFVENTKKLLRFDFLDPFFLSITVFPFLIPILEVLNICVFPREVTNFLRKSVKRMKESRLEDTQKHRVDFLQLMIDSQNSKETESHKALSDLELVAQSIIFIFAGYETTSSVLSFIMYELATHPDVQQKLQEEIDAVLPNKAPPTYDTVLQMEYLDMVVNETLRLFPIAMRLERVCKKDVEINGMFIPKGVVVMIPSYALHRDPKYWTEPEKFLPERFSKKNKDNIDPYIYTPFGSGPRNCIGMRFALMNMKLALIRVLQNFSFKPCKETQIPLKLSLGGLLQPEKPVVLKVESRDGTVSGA
In short: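 HEK293 cells adapted to suspension and transiently transfected with pcDNA3.1 plasmids carrying the individual CYP; 100×10^3 cells per well in triplicate. Fluorogenic substrate is then added at 5 μM and fluorescence read for 60 min.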

[2] = target: T1, CYP1B1 (Homo sapiens, UniProt Q16678); test: Inhibition of recombinant human CYP1B1 expressed in baker's yeast-derived microsomes (Sacchrosomes) at 10 uM using 7-ethoxyresorufin substrate by EROD assay relative to control; format: ADME; settings: probe 7-ethoxyresorufin
T1 sequence (Q16678 whole entry): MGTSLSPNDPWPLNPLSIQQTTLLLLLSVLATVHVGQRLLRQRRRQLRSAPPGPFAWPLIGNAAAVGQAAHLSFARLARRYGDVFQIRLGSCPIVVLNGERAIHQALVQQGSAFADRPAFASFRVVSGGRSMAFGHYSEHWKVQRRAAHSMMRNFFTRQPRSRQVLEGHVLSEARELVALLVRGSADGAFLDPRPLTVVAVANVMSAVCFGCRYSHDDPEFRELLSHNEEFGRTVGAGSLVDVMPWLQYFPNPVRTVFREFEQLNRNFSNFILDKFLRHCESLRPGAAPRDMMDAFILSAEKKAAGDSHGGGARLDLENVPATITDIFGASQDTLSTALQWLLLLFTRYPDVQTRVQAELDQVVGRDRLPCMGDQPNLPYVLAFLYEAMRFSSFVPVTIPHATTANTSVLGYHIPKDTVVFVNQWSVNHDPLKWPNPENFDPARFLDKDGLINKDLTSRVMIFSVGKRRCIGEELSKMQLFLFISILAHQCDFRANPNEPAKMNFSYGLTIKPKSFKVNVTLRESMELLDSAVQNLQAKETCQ
In short: (§1)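 Yeast microsomes carrying recombinant CYP (Sacchrosomes). […] Substrates per isoform are 7-ethoxyresorufin, 3-cyano-7-ethoxycoumarin, EOMCC or dibenzylfluorescein, read as endpoint fluorescence. Background from compound-only wells without enzyme is subtracted. Independent triplicate runs; α-naphthoflavone positive control.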

[3] = target: CYP2D6 (Homo sapiens, UniProt P10635); test: Inhibition of recombinant human CYP2D6 expressed in baker's yeast-derived microsomes (Sacchrosomes) at 10 uM using 7-ethoxy-methyloxy-3-cyanocoumarin substrate by EROD assay relative to control; format: ADME; settings: probe 7-ethoxy-methyloxy-3-cyanocoumarin; in short: as §1
CYP2D6, sequence (P10635 whole entry): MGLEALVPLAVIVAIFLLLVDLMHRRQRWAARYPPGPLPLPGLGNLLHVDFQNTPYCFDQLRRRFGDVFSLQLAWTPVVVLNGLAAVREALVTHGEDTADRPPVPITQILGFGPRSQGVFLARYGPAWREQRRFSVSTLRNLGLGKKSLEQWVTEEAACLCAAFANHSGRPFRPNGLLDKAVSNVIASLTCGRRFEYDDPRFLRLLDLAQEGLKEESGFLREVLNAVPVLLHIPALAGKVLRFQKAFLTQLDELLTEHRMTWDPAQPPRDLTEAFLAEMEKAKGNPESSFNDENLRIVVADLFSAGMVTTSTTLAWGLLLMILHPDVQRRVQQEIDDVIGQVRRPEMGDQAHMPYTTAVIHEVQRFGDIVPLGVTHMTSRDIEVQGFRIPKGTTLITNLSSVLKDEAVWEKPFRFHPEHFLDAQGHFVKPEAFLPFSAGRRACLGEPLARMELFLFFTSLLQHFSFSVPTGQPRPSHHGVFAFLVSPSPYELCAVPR

[4] = target: T2, CYP1A2 (Homo sapiens, UniProt P05177); test: Inhibition of recombinant human CYP1A2 expressed in baker's yeast-derived microsomes (Sacchrosomes) at 10 uM using 3-cyano-7-ethoxycoumarin substrate by EROD assay relative to control; format: ADME; settings: probe 3-cyano-7-ethoxycoumarin
T2 sequence (P05177 whole entry): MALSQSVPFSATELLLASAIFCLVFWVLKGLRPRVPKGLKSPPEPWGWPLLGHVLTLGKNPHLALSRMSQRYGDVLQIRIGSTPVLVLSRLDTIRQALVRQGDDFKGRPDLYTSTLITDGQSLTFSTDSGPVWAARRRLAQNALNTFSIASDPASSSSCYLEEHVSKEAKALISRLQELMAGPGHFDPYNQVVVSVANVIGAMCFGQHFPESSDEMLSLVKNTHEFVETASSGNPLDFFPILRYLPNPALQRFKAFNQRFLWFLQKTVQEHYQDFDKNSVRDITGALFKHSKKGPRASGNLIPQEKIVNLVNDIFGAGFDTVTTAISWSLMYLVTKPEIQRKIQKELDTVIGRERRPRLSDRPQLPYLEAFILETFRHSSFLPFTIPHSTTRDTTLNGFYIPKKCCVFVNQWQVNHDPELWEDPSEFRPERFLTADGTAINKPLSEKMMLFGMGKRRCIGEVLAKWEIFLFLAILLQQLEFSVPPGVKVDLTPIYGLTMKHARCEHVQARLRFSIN
In short: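 Yeast microsomes carrying recombinant CYP (Sacchrosomes). Substrates per isoform are 7-ethoxyresorufin, 3-cyano-7-ethoxycoumarin, EOMCC or dibenzylfluorescein, read as endpoint fluorescence. Background from compound-only wells without enzyme is subtracted. Independent triplicate runs; α-naphthoflavone positive control.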

[5] = target: CYP2C9 (Homo sapiens, UniProt P11712); test: Inhibition of recombinant human CYP2C9 expressed in baker's yeast-derived microsomes (Sacchrosomes) at 10 uM using 3-cyano-7-ethoxycoumarin substrate by EROD assay relative to control; format: ADME; settings: probe 3-cyano-7-ethoxycoumarin; in short: as §1
CYP2C9, sequence (P11712 whole entry): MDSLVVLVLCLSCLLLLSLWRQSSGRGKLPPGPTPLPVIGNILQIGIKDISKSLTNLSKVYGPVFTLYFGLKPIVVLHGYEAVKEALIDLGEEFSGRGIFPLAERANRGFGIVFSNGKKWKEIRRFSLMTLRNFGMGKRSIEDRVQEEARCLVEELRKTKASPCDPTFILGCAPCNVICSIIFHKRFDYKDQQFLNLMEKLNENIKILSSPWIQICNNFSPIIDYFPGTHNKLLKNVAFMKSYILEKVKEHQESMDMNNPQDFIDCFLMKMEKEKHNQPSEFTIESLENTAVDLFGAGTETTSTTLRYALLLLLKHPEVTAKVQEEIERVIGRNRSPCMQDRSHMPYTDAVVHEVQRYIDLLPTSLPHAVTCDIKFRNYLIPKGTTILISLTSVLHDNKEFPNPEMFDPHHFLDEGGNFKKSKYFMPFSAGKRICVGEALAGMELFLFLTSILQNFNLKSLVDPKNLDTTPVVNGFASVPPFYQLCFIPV

[6] = target: Cytochrome P450 2C9 (Homo sapiens, UniProt P11712); test: Inhibition of human recombinant CYP2C9 expressed in HEK293 cells using 3-cyano-7-ethoxycoumarin substrate substrate preincubated for 30 mins followed by substrate addition and measured after 60 mins by fluorescence assay relative to control; format: ADME, cell-based
Cytochrome P450 2C9, sequence (P11712 whole entry): as above
In short: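 HEK293 cells adapted to suspension and transiently transfected with pcDNA3.1 plasmids carrying the individual CYP; 100×10^3 cells per well in triplicate. […] Fluorogenic substrate is then added at 5 μM and fluorescence read for 60 min.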

[7] = target: CYP2C19 (Homo sapiens, UniProt P33261); test: Inhibition of recombinant human CYP2C19 expressed in baker's yeast-derived microsomes (Sacchrosomes) at 10 uM using 3-cyano-7-ethoxycoumarin substrate by EROD assay relative to control; format: ADME; settings: probe 3-cyano-7-ethoxycoumarin; in short: as §1
CYP2C19, sequence (P33261 whole entry): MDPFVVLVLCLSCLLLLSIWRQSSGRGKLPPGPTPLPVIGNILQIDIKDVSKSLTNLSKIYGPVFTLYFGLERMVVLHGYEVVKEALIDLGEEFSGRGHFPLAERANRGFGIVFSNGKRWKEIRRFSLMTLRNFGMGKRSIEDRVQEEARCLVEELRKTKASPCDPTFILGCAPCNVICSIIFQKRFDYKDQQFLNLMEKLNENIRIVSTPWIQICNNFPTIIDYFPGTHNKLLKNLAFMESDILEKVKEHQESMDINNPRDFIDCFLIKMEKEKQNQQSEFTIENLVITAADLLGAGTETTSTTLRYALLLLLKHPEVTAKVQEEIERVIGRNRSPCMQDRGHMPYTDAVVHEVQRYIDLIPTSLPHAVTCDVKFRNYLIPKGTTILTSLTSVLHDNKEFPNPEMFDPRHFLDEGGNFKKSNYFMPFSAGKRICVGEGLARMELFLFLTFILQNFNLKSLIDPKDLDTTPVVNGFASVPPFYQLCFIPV

Q: Which results are given for `COc1c2ccoc2c(OC)c2oc(=O)ccc12` [ISOPIMPINELLIN]?
A: IC50 [1]: > 10 µM; inhibition at 10 µM [2]: 55%; inhibition at 10 µM [3]: 0%; inhibition at 10 µM [4]: 62%; inhibition at 10 µM [5]: 0%; IC50 [6]: > 10 µM; inhibition at 10 µM [7]: 0%

Q: With `COc1c2ccoc2cc2oc(=O)ccc12` [BERGAPTEN] as the compound, how does the IC50 [1] read?
A: > 10 µM

Q: And the inhibition at 10 µM [2]?
A: 20%

Q: What about the inhibition at 10 µM [3] of the same compound?
A: 9%

Q: And the inhibition at 10 µM [4]?
A: 73%

Q: What about the inhibition at 10 µM [5] of the same compound?
A: 4%

Q: What about the IC50 [6] of the same compound?
A: > 10 µM

Q: What about the inhibition at 10 µM [7] of the same compound?
A: 5%
